The source made the active and inactive calls. No cut-off for these calls is given here.
Key:
[1] = system: GL261; test: Antitumor activity against C57BL/6 mouse GL261 cells xenografted in C57BL/6 mouse assessed as reduction in tumor volume at 20 mg/kg, ip administered once daily for 10 days starting from 7 days post tumor cell inoculation and measured on day 17; format: functional, organism-based; conditions: dose 20.0 mg/kg/day, time 10.0 day
[2] = system: GL261; test: Antitumor activity against C57BL/6 mouse GL261 cells xenografted in C57BL/6 mouse assessed as reduction in tumor volume at 20 mg/kg, po administered via gavage once daily for 10 days starting from 7 days post tumor cell inoculation and measured on day 17; format: functional, organism-based; conditions: dose 20.0 mg/kg/day, time 10.0 day
[3] = system: U-87 MG; test: Antiproliferative activity against human U87MG cells assessed as cell growth inhibition measured after 72 hrs by SRB assay; format: functional, cell-based, U-87MG ATCC
How it was run: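 U87MG human glioma cells grown in DMEM with 10% FBS at 37 °C, used up to 30 passages and treated at 40-50% confluence. Exposed to 0.1-100 µM for 72 h, with DMSO at most 0.1% final. TCA-fixed, stained with SRB, dye solubilized in Tris pH 10.5, read at 510 nm, expressed as % of DMSO controls. Mean ± SD of three independent assays.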

[4] = system: U-251; test: Antiproliferative activity against human U251MG cells assessed as cell growth inhibition measured after 72 hrs by SRB assay; format: functional, cell-based; conditions: U-251, 72 h
[5] = system: Astrocyte; test: Cytotoxicity against Wistar rat astrocytes assessed as cell growth inhibition at 100 uM measured after 72 hrs by SRB assay; format: cell-based
[6] = system: C6; test: Antiproliferative activity against rat C6 cells assessed as cell growth inhibition measured after 72 hrs by SRB assay; format: functional, cell-based; conditions: C6, 72 h
[7] = Selectivity index, ratio of CC50 for Wistar rat astrocytes to EC50 for human U87MG cells
How it was run: (§1)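 Selectivity index is astrocyte CC50 divided by the glioma-line EC50, both from 72 h SRB assays. No index is given when astrocyte cytotoxicity could not be calculated at the highest concentration tested.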

[8] = Nephrotoxicity in C57BL/6 mouse xenografted with C57BL/6 mouse GL261 cells assessed as serum creatinine level at 100 mg/kg, po or ip administered once daily for 10 days starting from 7 days post tumor cell inoculation and measured on day 17 (reference value: 0.4 +/- 0.3 mg/dl); format: toxicity, organism-based; conditions: in vivo, 240 h, dose 100 mg/kg/day, time 10 day
[9] = Selectivity index, ratio of CC50 for Wistar rat astrocytes to EC50 for rat C6 cells; how it was run: as §1
[10] = Toxicity in C57BL/6 mouse xenografted with C57BL/6 mouse GL261 cells assessed as body weight at 100 mg/kg, po administered via gavage once daily for 10 days starting from 7 days post tumor cell inoculation; format: organism-based; conditions: in vivo, 240 h, dose 100 mg/kg/day, time 10 day
How it was run: (§2)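 Orthotopic model: 5x10^4 GL261 cells in 2 µL serum-free DMEM injected into the right hemisphere of 60-day-old male and female C57BL/6 mice (17-25 g) under ketamine/xylazine. Treatment began 7 days later, n=9 per group. Compound was given in 0.9% saline with 10% DMSO and 0.3% Tween-80, as 100 µL ip or 200 µL by gavage. Body weight change (final minus initial) and mortality were monitored.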

[11] = Selectivity index, ratio of CC50 for Wistar rat astrocytes to EC50 for human U-251 MG cells; how it was run: as §1
[12] = (§3) Inhibition of TrxR in rat liver assessed as reduction in TNB formation using DTNB and NADPH as substrate preincubated with enzyme for 15 mins followed by NADPH addition by absorbance based analysis; format: tissue-based
How it was run: (§4)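 TrxR activity was measured at 37 °C in 100 mM potassium phosphate pH 7.0 with 2 mg/mL DTNB and 0.01 mg/mL enzyme. Enzyme was preincubated for 15 min with compound or DMSO, then the reaction was started with 0.2 mg/mL NADPH. TNB formation was followed at 412 nm (ε 13.6 mM-1 cm-1). Assays were run in duplicate, with enzyme-free blanks subtracted.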

[13] = species: Rattus norvegicus; test: as §3; format: tissue-based; how it was run: as §4
[14] = Hematological toxicity in C57BL/6 mouse xenografted with C57BL/6 mouse GL261 cells assessed as blood glucose level at 100 mg/kg, po or ip administered once daily for 10 days starting from 7 days post tumor cell inoculation and measured on day 17 (reference value: 108 +/- 13 mg/dl); format: organism-based; conditions: in vivo, 240 h, dose 100 mg/kg/day, time 10 day
[15] = Toxicity in C57BL/6 mouse xenografted with C57BL/6 mouse GL261 cells assessed as mortality at 100 mg/kg, ip administered once daily for 10 days starting from 7 days post tumor cell inoculation; format: organism-based; conditions: in vivo, 240 h, dose 100 mg/kg/day, time 10 day; how it was run: as §2
[16] = Toxicity in C57BL/6 mouse xenografted with C57BL/6 mouse GL261 cells assessed as mortality at 100 mg/kg, po administered via gavage once daily for 10 days starting from 7 days post tumor cell inoculation; format: organism-based; conditions: in vivo, 240 h, dose 100 mg/kg/day, time 10 day; how it was run: as §2
[17] = Hepatotoxicity in C57BL/6 mouse xenografted with C57BL/6 mouse GL261 cells assessed as serum ALT level at 100 mg/kg, po or ip administered once daily for 10 days starting from 7 days post tumor cell inoculation and measured on day 17 (reference value: 7.6 +/- 4.2 U/L); format: toxicity, organism-based; conditions: in vivo, 240 h, dose 100 mg/kg/day, time 10 day
[18] = Hematological toxicity in C57BL/6 mouse xenografted with C57BL/6 mouse GL261 cells assessed as WBC level in blood at 100 mg/kg, po or ip administered once daily for 10 days starting from 7 days post tumor cell inoculation and measured on day 17 (reference value: 8.6 +/- 1.6x10^3/uL); format: organism-based; conditions: in vivo, 240 h, dose 100 mg/kg/day, time 10 day
[19] = Toxicity in C57BL/6 mouse xenografted with C57BL/6 mouse GL261 cells at 100 mg/kg, ip administered once daily for 10 days starting from 7 days post tumor cell inoculation; format: organism-based; conditions: in vivo, 240 h, dose 100 mg/kg/day, time 10 day; how it was run: as §2
[20] = Hepatotoxicity in C57BL/6 mouse xenografted with C57BL/6 mouse GL261 cells assessed as serum ALP level at 100 mg/kg, po or ip administered once daily for 10 days starting from 7 days post tumor cell inoculation and measured on day 17 (reference value: 19.1 +/- 8.9 U/L); format: toxicity, organism-based; conditions: in vivo, 240 h, dose 100 mg/kg/day, time 10 day
[21] = Toxicity in C57BL/6 mouse xenografted with C57BL/6 mouse GL261 cells assessed as body weight at 100 mg/kg, ip administered once daily for 10 days starting from 7 days post tumor cell inoculation; format: organism-based; conditions: in vivo, 240 h, dose 100 mg/kg/day, time 10 day; how it was run: as §2
[22] = system: GL261; test: Antitumor activity against C57BL/6 mouse GL261 cells xenografted in C57BL/6 mouse assessed as reduction in tumor volume at 10 to 100 mg/kg, po administered via gavage once daily for 10 days starting from 7 days post tumor cell inoculation and measured on day 17; format: functional, organism-based; conditions: dose 10-100 mg/kg/day, time 10.0 day
How it was run: (§5)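 GL261 cells (5x10^4 in 2 µL DMEM) were injected into the right hemisphere of 60-day-old male and female C57BL/6 mice (17-25 g) under ketamine/xylazine. From day 7, mice received compound once daily for 10 days (n=9 per group), by gavage (200 µL) or ip (100 µL). Vehicle was 0.9% saline with 10% DMSO and 0.3% Tween-80. Tumor volume was taken as the summed segmented areas of three H&E coronal sections.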

[23] = system: C6; test: Antiproliferative activity against rat C6 cells assessed as cell growth inhibition measured after 72 hrs in presence of 0.0001 to 0.001% Triton X-100 by SRB assay; format: functional, cell-based
How it was run: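 Rat C6 glioma cells were incubated for 72 h in medium with no detergent or with 0.0001% or 0.001% Triton X-100, as a check for aggregation-based cytotoxicity. Viability was read by SRB assay and an EC50 was derived from concentration-response curves. Mean ± SD of three independent assays.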

[24] = Cytotoxicity against Wistar rat astrocytes assessed as cell growth inhibition measured after 72 hrs by SRB assay; format: cell-based, Astrocyte
How it was run: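 Primary astrocytes taken from the cortex of 2-day-old Wistar rats by mechanical dissociation, grown on poly-L-lysine in high-glucose DMEM and treated at 90% confluence (12-15 days). Exposed to 0.1-100 µM for 72 h, then SRB assay with absorbance read at 510 nm against DMSO controls. Mean ± SD of three independent assays.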

[25] = species: Rattus norvegicus; test: Inhibition of TrxR in rat liver assessed as reduction in TNB formation using DTNB and NADPH as substrate at 100 uM preincubated with enzyme for 15 mins followed by NADPH addition by absorbance based analysis; format: tissue-based; how it was run: as §4
[26] = Hematological toxicity in C57BL/6 mouse xenografted with C57BL/6 mouse GL261 cells assessed as hematocrit level in blood at 100 mg/kg, po or ip administered once daily for 10 days starting from 7 days post tumor cell inoculation and measured on day 17 (reference value: 44.5 +/- 1.8%); format: organism-based; conditions: in vivo, 240 h, dose 100 mg/kg/day, time 10 day
[27] = Toxicity in C57BL/6 mouse xenografted with C57BL/6 mouse GL261 cells at 100 mg/kg, po administered via gavage once daily for 10 days starting from 7 days post tumor cell inoculation; format: organism-based; conditions: in vivo, 240 h, dose 100 mg/kg/day, time 10 day; how it was run: as §2
[28] = system: C6; test: Antiproliferative activity against rat C6 cells assessed as cell growth inhibition preincubated with NAC for 1 hr prior to compound challenge and measured after 72 hrs by SRB assay; format: functional, cell-based
How it was run: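 C6 cells were pretreated with 2 mM N-acetylcysteine for 1 h, then exposed to compound for 72 h. Viability was measured by SRB assay relative to DMSO-treated controls. Auranofin served as the reference thiol-reactive control.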

[29] = Antitumor activity against C57BL/6 mouse GL261 cells xenografted in C57BL/6 mouse assessed as reduction in tumor volume at 100 mg/kg, ip administered once daily for 10 days starting from 7 days post tumor cell inoculation and measured on day 17; format: functional; conditions: C57BL/6, GL261, ip, 240 h, time 10 day; how it was run: as §5

SMILES | EC50 [3] | EC50 [4] | EC50 [6] | Ratio CC50/EC50 [7] | Activity [8] | Ratio CC50/EC50 [9] | Activity [10] | Ratio CC50/EC50 [11] | Activity [14] | Activity [15] | Activity [16] | Activity [17] | Activity [18] | Activity [19] | Activity [20] | Activity [21] | Activity [22] | Activity [23] | CC50 at 72 h [24] | inhibition [25] | other results
Cn1nnc2c(C(N)=O)ncn2c1=O [TEMOZOLOMIDE] | > 200 µM | > 200 µM | 60500 nM |  |  |  |  |  |  |  |  |  |  |  |  |  |  |  |  |  | Activity [1]: Active; Activity [2]: inactive; Activity [5]: Non-Toxic
CCCCc1ccc(C(=O)/C=C/c2ccc([N+](=O)[O-])o2)cc1 | 5.8 µM | 3.9 µM | 1700 nM | 7.1 | 0.3 mg/dL | 24.2 | Non-Toxic | 10.6 | 94 mg/dL | Non-Toxic | Non-Toxic | 19.8 U/L | 9.5 10^3 /uL | Non-Toxic | 22.2 U/L | Non-Toxic | inactive | Active | 41.2 µM | 80.7% | IC50 [12]: 25 µM; inhibition [13]: Dose-dependent effect; Activity [26]: 45.5%; Activity [27]: Non-Toxic; Activity [28]: inactive
O=C(/C=C/c1ccc([N+](=O)[O-])o1)c1cccc(Br)c1 | 6.8 µM | 5.8 µM | 1400 nM | 5.2 | 0.5 mg/dL | 25.4 | Non-Toxic | 6.1 | 109 mg/dL | Non-Toxic | Non-Toxic | 9.9 U/L | 9.2 10^3 /uL | Non-Toxic | 20.6 U/L | Non-Toxic | inactive | Active | 35.6 µM | 78.7% | Activity [26]: 45.3%; Activity [27]: Non-Toxic; Activity [28]: inactive; inhibition in vivo at 100 mg/kg/day [29]: 41.3%
Cc1cccc(C(=O)/C=C/c2ccc([N+](=O)[O-])o2)c1 | 3.3 µM | 2.3 µM | 2100 nM | 15.8 | 0.4 mg/dL | 24.8 | Non-Toxic | 22.7 | 108 mg/dL | Non-Toxic | Non-Toxic | 6.2 U/L | 8.4 10^3 /uL | Non-Toxic | 20.3 U/L | Non-Toxic | inactive | Active | 52.2 µM | 95.2% | IC50 [12]: 25 µM; inhibition [13]: Dose-dependent effect; Activity [26]: 46%; Activity [27]: Non-Toxic; Activity [28]: inactive; inhibition in vivo at 100 mg/kg/day [29]: 43.8%
